# Data reported in ChEMBL document CHEMBL1629636, “In vitro susceptibility of Borrelia spielmanii to antimicrobial agents commonly used for treatment of Lyme disease” (2009).
# Legend:
# Type in all cases: functional
# [1] = Antimicrobial activity against Borrelia spielmanii A14S after 72 hrs by colorimetric assay; conditions: Borreliella spielmanii
# Outline: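 Low-passage isolates (10 to 20 passages) grown in BSK medium were tested in microtiter trays precoated with lyophilized antimicrobials. MIC was read colorimetrically after 72 h. Independent experiments were run on three different days, and the MIC reported is the median of the three.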
# Borrelia spielmanii [2] = test: Antimicrobial activity against Borrelia spielmanii isolate PJes after 72 hrs by colorimetric assay; conditions: Borreliella spielmanii
# Outline: (§1)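 Tested in microtiter trays preloaded with lyophilized antibiotics; clinical isolates were low-passage (10 to 20 passages). MIC was read by colorimetric assay after 72 h. MBC was defined as 100% killing in liquid medium at 72 h: aliquots from vials showing no growth were diluted 1:1,000 in BSK and checked for regrowth after 3 weeks of subculture. Values are medians of three independent experiments on separate days.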
# Borrelia spielmanii [3] = test: Antimicrobial activity against Borrelia spielmanii isolate PHap after 72 hrs by colorimetric assay; conditions: Borreliella spielmanii; outline: as §1
# Borrelia garinii [4] = test: Antimicrobial activity against Borrelia garinii isolate PSth after 72 hrs by colorimetric assay; conditions: Borreliella garinii; outline: as §1
# Borrelia afzelii [5] = test: Antimicrobial activity against Borrelia afzelii isolate G1039 after 72 hrs by colorimetric assay; conditions: Borreliella afzelii, isolate G1039, 72 h; outline: as §1
# Borrelia spielmanii [6] = test: Antimicrobial activity against Borrelia spielmanii isolate PMew after 72 hrs by colorimetric assay; conditions: Borreliella spielmanii; outline: as §1
# Borrelia spielmanii [7] = test: Antimicrobial activity against Borrelia spielmanii isolate PAnz after 72 hrs by colorimetric assay; conditions: Borreliella spielmanii; outline: as §1
# Borrelia spielmanii [8] = test: Antimicrobial activity against Borrelia spielmanii isolate PMai after 72 hrs by colorimetric assay; conditions: Borreliella spielmanii; outline: as §1
# Borrelia garinii [9] = test: Antimicrobial activity against Borrelia garinii isolate M2094 after 72 hrs by colorimetric assay; conditions: Borreliella garinii, isolate M2094, 72 h; outline: as §1
# Borrelia garinii [10] = test: Antimicrobial activity against Borrelia garinii isolate G1 after 72 hrs by colorimetric assay; conditions: Borreliella garinii, isolate G1, 72 h; outline: as §1
# Borrelia spielmanii [11] = test: Antimicrobial activity against Borrelia spielmanii isolate PC-Eq17 after 72 hrs by colorimetric assay; conditions: Borreliella spielmanii, isolate PC-Eq17, 72 h; outline: as §1
# Borrelia afzelii [12] = test: Antimicrobial activity against Borrelia afzelii isolate G600 after 72 hrs by colorimetric assay; conditions: Borreliella afzelii, isolate G600, 72 h; outline: as §1
# Borrelia spielmanii [13] = test: Antimicrobial activity against Borrelia spielmanii isolate TIsar2 after 72 hrs by colorimetric assay; conditions: Borreliella spielmanii, isolate TIsar2, 72 h; outline: as §1
# Borrelia spielmanii [14] = test: Antimicrobial activity against Borrelia spielmanii isolate PSig2 after 72 hrs by colorimetric assay; conditions: Borreliella spielmanii, isolate PSig2, 72 h; outline: as §1
# Borrelia spielmanii [15] = test: Antimicrobial activity against Borrelia spielmanii isolate TIsar3 after 72 hrs by colorimetric assay; conditions: Borreliella spielmanii, isolate TIsar3, 72 h; outline: as §1
# Borrelia burgdorferi = test: Antimicrobial activity against Borrelia burgdorferi isolate LW2 after 72 hrs by colorimetric assay; conditions: Borreliella burgdorferi, isolate LW2, 72 h; outline: as §1
# [16] = Antimicrobial activity against Borrelia burgdorferi B31 after 72 hrs by colorimetric assay; conditions: Borreliella burgdorferi; outline: as §1
# Borrelia afzelii [17] = test: Antimicrobial activity against Borrelia afzelii isolate FEM1 after 72 hrs by colorimetric assay; conditions: Borreliella afzelii, isolate FEM1, 72 h; outline: as §1
# Borrelia = test: Antimicrobial activity against Borrelia clinical isolate after 72 hrs by colorimetric assay; outline: as §1
# Staphylococcus aureus = test: Antimicrobial activity against Staphylococcus aureus ATCC 29213 after 72 hrs by colorimetric assay; conditions: ATCC 29213, 72 h
# Outline: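 Quality-control MIC followed the CLSI method with two changes: BSK medium was used, and the antibiotic-medium preparation was preincubated for 48 h before testing. Tests were run on three different days, and the MIC reported is the median of the three.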
smiles,measurement,setting,value
CC1(C)S[C@@H]2[C@H](NC(=O)[C@H](N)c3ccc(O)cc3)C(=O)N2[C@H]1C(=O)O [AMOXICILLIN],MBC,[1],16 µg/mL
same,MIC,[1],0.25 µg/mL
same,MBC,Borrelia spielmanii [2],16 µg/mL
same,MIC,Borrelia spielmanii [2],0.25 µg/mL
same,MBC,Borrelia spielmanii [3],> 16 µg/mL
same,MIC,Borrelia spielmanii [3],2 µg/mL
same,MBC,Borrelia garinii [4],8 µg/mL
same,MIC,Borrelia garinii [4],0.125 µg/mL
same,MBC,Borrelia afzelii [5],8 µg/mL
same,MIC,Borrelia afzelii [5],0.5 µg/mL
same,MBC,Borrelia spielmanii [6],> 16 µg/mL
same,MIC,Borrelia spielmanii [6],1 µg/mL
same,MBC,Borrelia spielmanii [7],16 µg/mL
same,MIC,Borrelia spielmanii [7],0.25 µg/mL
same,MBC,Borrelia spielmanii [8],8 µg/mL
same,MIC,Borrelia spielmanii [8],2 µg/mL
same,MBC,Borrelia garinii [9],16 µg/mL
same,MIC,Borrelia garinii [9],0.25 µg/mL
same,MBC,Borrelia garinii [10],16 µg/mL
same,MIC,Borrelia garinii [10],≤ 0.125 µg/mL
same,MBC,Borrelia spielmanii [11],> 16 µg/mL
same,MIC,Borrelia spielmanii [11],0.5 µg/mL
same,MBC,Borrelia afzelii [12],4 µg/mL
same,MIC,Borrelia afzelii [12],1 µg/mL
same,MBC,Borrelia spielmanii [13],16 µg/mL
same,MIC,Borrelia spielmanii [13],≤ 0.125 µg/mL
same,MBC,Borrelia spielmanii [14],16 µg/mL
same,MIC,Borrelia spielmanii [14],0.5 µg/mL
same,MBC,Borrelia spielmanii [15],4 µg/mL
same,MIC,Borrelia spielmanii [15],2 µg/mL
same,MBC,Borrelia burgdorferi,4 µg/mL
same,MIC,Borrelia burgdorferi,1 µg/mL
same,MBC,[16],16 µg/mL
same,MIC,[16],0.5 µg/mL
same,MBC,Borrelia afzelii [17],4 µg/mL
same,MIC,Borrelia afzelii [17],4 µg/mL
same,MBC90,Borrelia,>16 µg/mL
same,MIC90,"Borrelia; Borrelia, 72 h",2 µg/mL
same,MIC,Staphylococcus aureus,2 µg/mL
